Results taken from ChEMBL document CHEMBL5154633 (J Med Chem, 2022).
Active and inactive are the calls of the source. The calls are words filed in the database; no cut-off is given here.

How the values were obtained:
[1] = test system: SARS-CoV-2; test: Antiviral activity against SARS-COV 2 infected in human Calu-3 cells assessed as inhibition of viral replication after 48 hrs by qRT-PCR analysis; format: functional, organism-based; details: Severe acute respiratory syndrome coronavirus 2, Calu-3, 48 h
[2] = test system: SARS-CoV-2; test: Antiviral activity against SARS-COV 2 infected in African green monkey Vero E6 cells assessed as inhibition of viral replication after 48 hrs by qRT-PCR analysis; format: functional, organism-based; details: Severe acute respiratory syndrome coronavirus 2, Vero C1008, 48 h
[3] = test system: SARS-CoV-2; test: Antiviral activity against SARS-COV 2 infected in human Caco-2 cells assessed as inhibition of viral replication after 48 hrs by qRT-PCR analysis; format: functional, organism-based; details: Severe acute respiratory syndrome coronavirus 2, Caco-2, 48 h
[4] = AUC in human plasma at 3 to 225 mg, iv administered as 2 hr infusion; format: ADME, organism-based; design: time 2 hrs, route iv; details: dose 3-225 mg
[5] = Half life in human plasma at 3 to 225 mg, iv administered as 2 hr infusion; format: ADME, organism-based; details: dose 3-225 mg
[6] = test system: Vero C1008; test: Cytotoxicity against African green monkey Vero cells assessed as reduction in cell viability upto 50 uM measured for 48 hrs by CCK8 assay; format: toxicity, cell-based; details: chlorocebus sabaeus, vero c1008, 48 h
Procedure, shortened: (§1)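 Vero E6, Calu-3 or Caco-2 cells were seeded at 20 000/well. They were exposed to 0, 0.01, 0.1, 1, 5, 10 or 50 μM compound for 48 h, and viability was read by CCK-8.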

[7] = test system: Calu-3; test: Cytotoxicity against human Calu-3 cells assessed as reduction in cell viability upto 50 uM measured for 48 hrs by CCK8 assay; format: toxicity, cell-based; details: calu-3, 48 h; procedure, shortened: as §1
[8] = test system: Caco-2; test: Cytotoxicity against human Caco-2 cells assessed as reduction in cell viability upto 50 uM measured for 48 hrs by CCK8 assay; format: toxicity, cell-based; details: caco-2, 48 h; procedure, shortened: as §1
[9] = AUC(0 to t) in Sprague-Dawley rat at 30 mg/kg, iv measured over 48 hrs by HPLC/MS analysis; format: ADME, organism-based; design: dose 30 mg/kg, time 48 hrs, route iv; details: in vivo
[10] = AUC(0 to t) in Sprague-Dawley rat at 30 mg/kg, ig measured over 48 hrs by HPLC/MS analysis; format: ADME, organism-based; design: dose 30 mg/kg, time 48 hrs, route ig; details: in vivo, po
[11] = Tmax in Sprague-Dawley rat at 30 mg/kg, iv measured over 48 hrs by HPLC/MS analysis; format: ADME, organism-based; details: in vivo
[12] = Tmax in Sprague-Dawley rat at 30 mg/kg, ig measured over 48 hrs by HPLC/MS analysis; format: ADME, organism-based; details: in vivo, po
[13] = Cmax in Sprague-Dawley rat at 30 mg/kg, iv measured over 48 hrs by HPLC/MS analysis; format: ADME, organism-based; design: dose 30 mg/kg, time 48 hrs, route iv; details: in vivo
[14] = Oral bioavailability in Sprague-Dawley rat at 30 mg/kg measured over 48 hrs by HPLC/MS analysis; format: ADME, organism-based; details: in vivo
[15] = test system: SARS-CoV-2; test: Antiviral activity against SARS-CoV-2 infected in AAV-human ACE2 transduced BALB/c mouse assessed as viral clearance in lungs at 25 mg/kg/day, ip administered 1 day prior to viral infection and measured after 2 days post infection by focus forming assay; format: functional, organism-based; details: Severe acute respiratory syndrome coronavirus 2, time 3.0 day
[16] = Toxicity AAV-human ACE2 transduced BALB/c mouse infected with SARS-COV2 assessed as loss of body weight at 25 mg/kg/day, ip administered 1 day prior to viral infection and treated for 8 days; format: organism-based; details: in vivo, 192 h, time 8 day
[17] = Toxicity in BALB/c mouse infected with MHV-A59 assessed as change in body weight at 100 mg/kg, ip administered at 0.5 hrs post infection followed by 50 mg/kg administered daily measured upto 14 days; format: organism-based; details: in vivo, 336 h, time < 14 day
Procedure, shortened: (§2)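 MHV-A59-infected male BALB/c mice (3–4 weeks) were dosed 100 mg/kg IG or IP at 0.5 hpi, then 50 mg/kg daily for 4 d. Uninfected drug-treated and PBS-only groups served as controls. Body weight was recorded daily for 14 d, N = 8 per group.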

[18] = test system: Murine hepatitis virus; test: Antiviral activity against MHV-A59 infected in BALB/c mouse assessed as improvement in survival at 100 mg/kg, ig administered at 0.5 hrs post infection followed by 50 mg/kg administered daily measured upto 14 days; format: functional; details: time <= 14 day
Procedure, shortened: (§3)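 Male SPF BALB/c mice, 3–4 weeks old, were inoculated intranasally with 30 μL MHV-A59 in PBS (TCID50 10^-7.125/100 μL). They received 100 mg/kg IG or IP at 0.5 hpi, then 50 mg/kg once daily for the next 4 d. Untreated infected controls received PBS. Survival was followed for 14 d, N = 8 per group.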

[19] = test system: Murine hepatitis virus; test: Antiviral activity against MHV-A59 infected in BALB/c mouse assessed as improvement in survival at 100 mg/kg, ip administered at 0.5 hrs post infection followed by 50 mg/kg administered daily measured upto 14 days; format: functional; details: time <= 14 day; procedure, shortened: as §3
[20] = test system: Murine hepatitis virus; test: Antiviral activity against MHV-A59 infected in BALB/c mouse assessed as reduction in viral titer in liver at 100 mg/kg, ig administered at 0.5 hrs post infection followed by 50 mg/kg administered daily measured upto 14 days by qRT-PCR analysis; format: functional; design: scale not given: the % may be the effect or the level left; details: time <= 14 day
Procedure, shortened: (§4)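 Male BALB/c mice were infected intranasally with MHV-A59 and dosed 100 mg/kg IG or IP at 0.5 hpi, then 50 mg/kg daily. Three mice per group were killed at 3 dpi. Liver RNA was extracted and viral load quantified by qRT-PCR against PBS-treated infected controls.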

[21] = test system: Murine hepatitis virus; test: Antiviral activity against MHV-A59 infected in BALB/c mouse assessed as reduction in viral titer in liver at 100 mg/kg, ip administered at 0.5 hrs post infection followed by 50 mg/kg administered daily measured upto 14 days by qRT-PCR analysis; format: functional; design: scale not given: the % may be the effect or the level left; details: time <= 14 day; procedure, shortened: as §4
[22] = Toxicity in BALB/c mouse infected with MHV-A59 assessed as change in body weight at 100 mg/kg, ig administered at 0.5 hrs post infection followed by 50 mg/kg administered daily measured upto 14 days; format: organism-based; details: in vivo, po, 336 h, time < 14 day; procedure, shortened: as §2

**Q.** Which IC50 [1] does the source give for `CCC(CC)COC(=O)[C@H](C)N[P@](=O)(OC[C@H]1O[C@@](C#N)(c2ccc3c(N)ncnn23)[C@H](O)[C@@H]1O)Oc1ccccc1` here?
**A.** 0.65 µM

**Q.** And the IC50 [2]?
**A.** 1.35 µM

**Q.** And the IC50 [3]?
**A.** 0.58 µM

**Q.** And the AUC at 2 h [4]?
**A.** 1590 ng·h/mL

**Q.** And the half-life [5]?
**A.** < 60 min

**Q.** For `N#C[C@@]1(c2ccc3c(N)ncnn23)O[C@H](CO)[C@@H](O)[C@H]1O` [GS-441524], which IC50 [1] is on record?
**A.** 3.21 µM

**Q.** What about the IC50 [2] of the same molecule?
**A.** 0.7 µM

**Q.** And the IC50 [3]?
**A.** 3.62 µM

**Q.** And the Activity [6]?
**A.** Non-Toxic

**Q.** What about the Activity [7] of the same molecule?
**A.** Non-Toxic

**Q.** What about the Activity [8] of the same molecule?
**A.** Non-Toxic

**Q.** What about the AUC(0-t) at 48 h [9] of the same molecule?
**A.** 592000 ng·h/mL

**Q.** And the AUC(0-t) at 48 h [10]?
**A.** 28700 ng·h/mL

**Q.** And the Tmax [11]?
**A.** 6 min

**Q.** What about the Tmax [12] of the same molecule?
**A.** 56.4 min

**Q.** What about the Cmax [13] of the same molecule?
**A.** 164 µg/mL

**Q.** What about the bioavailability [14] of the same molecule?
**A.** 4.84%

**Q.** What about the Activity [15] of the same molecule?
**A.** Active

**Q.** And the Activity [16]?
**A.** Non-Toxic

**Q.** And the Activity [17]?
**A.** Toxic

**Q.** And the Activity [18]?
**A.** 100%

**Q.** And the Activity [19]?
**A.** 100%

**Q.** What about the Activity [20] of the same molecule?
**A.** 99.9%

**Q.** What about the Activity [21] of the same molecule?
**A.** 99.9%

**Q.** And the Activity [22]?
**A.** Toxic

**Q.** And the AUC at 2 h [4]?
**A.** 2230 ng·h/mL
